What is called IC50 is the concentration at which inhibition is half-maximal.

Data on seven molecules can be found in ChEMBL document CHEMBL4433211, “Discovery of the First-in-Class GSK-3β/HDAC Dual Inhibitor as Disease-Modifying Agent To Combat Alzheimer's Disease” (ACS Med Chem Lett, 2019).

Data set [1] concerns the target T1, Glycogen synthase kinase-3 beta (Homo sapiens, UniProt P49841). The experiment in a line: Inhibition of GSK3beta in human SH-SY5Y cells assessed as reduction in copper-induced tau hyperphosphorylation at 10 mM preincubated for 1 hr followed by copper addition and measured after 26 hrs by ELISA. It is filed as cell-based. The following applies: in the assay text read “16 hrs” for “26 hrs”. In short, it runs like this: (§1)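 Differentiated SH-SY5Y cells pretreated 1 h with test agent (LiCl 10 mM reference; compounds 10 μM), then copper 400 μM for 16 h; cells scraped, phospho-tau quantified by immunoenzymatic assay at 450 nm; mean ± SEM.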
In general terms: In an ELISA, binding on a coated surface is turned into a signal by an enzyme label.
Target sequence in this assay (P49841 whole entry, looked up): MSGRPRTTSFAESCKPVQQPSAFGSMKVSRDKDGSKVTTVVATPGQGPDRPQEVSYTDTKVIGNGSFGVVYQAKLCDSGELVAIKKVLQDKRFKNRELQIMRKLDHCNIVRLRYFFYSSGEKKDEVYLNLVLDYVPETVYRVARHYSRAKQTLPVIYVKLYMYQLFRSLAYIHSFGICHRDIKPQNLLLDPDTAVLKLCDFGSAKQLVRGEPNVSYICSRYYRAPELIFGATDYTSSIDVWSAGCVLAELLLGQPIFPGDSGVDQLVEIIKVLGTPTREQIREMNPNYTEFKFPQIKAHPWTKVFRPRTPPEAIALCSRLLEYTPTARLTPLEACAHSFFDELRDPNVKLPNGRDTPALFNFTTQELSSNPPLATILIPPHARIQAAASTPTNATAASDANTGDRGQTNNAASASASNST

For data set [2], the system named is SH-SY5Y. In words: Induction of neurogenesis in human SH-SY5Y cells assessed as stimulation of neurite outgrowth at 10 uM incubated for 72 hrs by phase contrast microscopic analysis. It is filed as functional, cell-based. The essentials: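 SH-SY5Y cells treated 72 h at 10 μM, retinoic acid (10 μM) as positive control; neurite-bearing cells scored from images taken at 20× magnification.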

The subject of data set [3] is SH-SY5Y. The experiment in a line: Induction of neurogenesis in human SH-SY5Y cells assessed as upregulation of N-myc mRNA at 10 uM incubated for 24 hrs by RT-PCR analysis. It is filed as functional, cell-based. The essentials:
(§2)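 SH-SY5Y cells treated 24 h (10 μM, or 1 μM for one parent compound; retinoic acid positive control); GAP43, N-myc and MAP-2 mRNA measured by RT-PCR, expressed as fold of control.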

The test system of data set [4] is SH-SY5Y. In words: Induction of neurogenesis in human SH-SY5Y cells assessed as upregulation of GAP43 mRNA at 10 uM incubated for 24 hrs by RT-PCR analysis. It is filed as functional, cell-based. In short, it runs like this:
as §2

Data set [5] has as its system SH-SY5Y. The experiment in a line: Induction of neurogenesis in human SH-SY5Y cells assessed as upregulation of MAP-2 mRNA at 10 uM incubated for 24 hrs by RT-PCR analysis. It is filed as functional, cell-based. The essentials:
as §2

In data set [6] the target is T2, Histone deacetylase 1 (Homo sapiens, UniProt Q13547). The experiment in a line: Inhibition of human recombinant his tagged HDAC1 expressed in baculovirus infected […] insect cells using tertbutyloxycarbonyl (Boc)-(Ac)-Lys-7-amino-4-methylcoumarin as substrate incubated for 1 hr by fluorescence based assay.
In data set [7] the target is T1, Glycogen synthase kinase-3 beta. The experiment in a line: Inhibition of human recombinant GSK3beta using GSM as substrate incubated for 30 mins by luminescence based assay.
Target sequence in this assay (P49841 whole entry): as the sequence (P49841 whole entry, looked up) above
Data set [8] has as its target T3, Protein deacetylase HDAC6 (Homo sapiens, UniProt Q9UBN7).
T3 sequence (Q9UBN7 whole entry): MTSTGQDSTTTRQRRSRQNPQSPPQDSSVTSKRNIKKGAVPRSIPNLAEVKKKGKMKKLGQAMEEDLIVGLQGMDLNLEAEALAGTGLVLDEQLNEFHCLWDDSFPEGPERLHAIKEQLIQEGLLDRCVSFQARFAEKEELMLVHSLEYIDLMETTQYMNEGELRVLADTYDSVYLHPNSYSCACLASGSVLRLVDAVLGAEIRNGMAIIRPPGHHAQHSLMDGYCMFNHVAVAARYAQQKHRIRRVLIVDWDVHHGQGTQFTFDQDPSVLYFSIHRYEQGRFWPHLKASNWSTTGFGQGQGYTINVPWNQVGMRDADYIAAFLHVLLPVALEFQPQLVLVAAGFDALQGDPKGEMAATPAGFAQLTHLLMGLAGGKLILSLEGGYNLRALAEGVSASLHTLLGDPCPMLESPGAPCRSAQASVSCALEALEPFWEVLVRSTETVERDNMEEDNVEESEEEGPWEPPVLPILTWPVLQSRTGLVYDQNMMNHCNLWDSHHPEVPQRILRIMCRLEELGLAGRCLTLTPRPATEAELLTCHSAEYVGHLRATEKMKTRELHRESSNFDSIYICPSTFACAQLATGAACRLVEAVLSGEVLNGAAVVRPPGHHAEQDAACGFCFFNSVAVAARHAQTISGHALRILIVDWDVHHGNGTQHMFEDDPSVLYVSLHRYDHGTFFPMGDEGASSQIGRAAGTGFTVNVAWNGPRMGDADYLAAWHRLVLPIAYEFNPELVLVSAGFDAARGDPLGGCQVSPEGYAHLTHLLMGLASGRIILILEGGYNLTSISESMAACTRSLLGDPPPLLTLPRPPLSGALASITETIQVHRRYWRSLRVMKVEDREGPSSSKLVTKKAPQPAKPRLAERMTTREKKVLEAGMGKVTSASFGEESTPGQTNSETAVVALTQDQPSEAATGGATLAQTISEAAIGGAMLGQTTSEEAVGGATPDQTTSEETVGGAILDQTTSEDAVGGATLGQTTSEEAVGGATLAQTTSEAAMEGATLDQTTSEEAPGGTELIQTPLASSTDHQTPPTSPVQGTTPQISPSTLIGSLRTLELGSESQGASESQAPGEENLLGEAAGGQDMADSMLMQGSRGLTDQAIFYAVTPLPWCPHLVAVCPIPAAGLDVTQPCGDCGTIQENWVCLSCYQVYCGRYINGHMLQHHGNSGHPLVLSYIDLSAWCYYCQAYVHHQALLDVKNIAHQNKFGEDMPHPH
In words: Inhibition of human recombinant his tagged HDAC6 expressed in baculovirus infected […] insect cells using batcp as substrate incubated for 1 hr by fluorescence based assay.

In data set [9] the test system is SH-SY5Y. In words: Cytotoxicity against human SH-SY5Y cells at 10 uM incubated for 24 hrs by MTS assay. Type of data set: cell-based. The essentials:
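SH-SY5Y cells exposed to test compound for 24 h at 37 °C; viability read by MTS assay and expressed as % of untreated control.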

In data set [10] the test system is SH-SY5Y. In words: Induction of neurogenesis in human SH-SY5Y cells assessed as upregulation of MAP-2 mRNA at 1 uM incubated for 24 hrs by RT-PCR analysis. Type of data set: functional, cell-based. The essentials: as §2
For data set [11], the system named is Microglia. In words: Immunomodulatory activity in LPS treated Wistar rat primary microglial cells assessed as effect on TREM2 expression level at 5 to 50 uM incubated for 24 hrs by western blot analysis. It is filed as functional, cell-based. The essentials:
(§3)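 Primary microglial cells treated 24 h with LPS in presence or absence of test compound; NOS2, MRC1 and TREM2 protein assessed by Western blot, normalized to GAPDH.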
A general note: In western blotting, separated proteins are transferred to a membrane and probed.

In data set [12] the target is T1, Glycogen synthase kinase-3 beta. In words: Inhibition of GSK3beta in human SH-SY5Y cells assessed as reduction in copper-induced tau hyperphosphorylation at 10 uM preincubated for 1 hr followed by copper addition and measured after 26 hrs by ELISA. Type of data set: cell-based. The following applies: in the assay text read “16 hrs” for “26 hrs”. In short, it runs like this: as §1
Target sequence in this assay (P49841 whole entry, looked up): as the sequence (P49841 whole entry, looked up) above

In data set [13] the test system is SH-SY5Y. In words: Induction of neurogenesis in human SH-SY5Y cells assessed as upregulation of GAP43 mRNA at 1 uM incubated for 24 hrs by RT-PCR analysis. It is filed as functional, cell-based. In short, it runs like this: as §2
Data set [14] concerns Microglia. In words: Immunomodulatory activity in LPS treated Wistar rat primary microglial cells assessed as decrease in NOS2 expression level at 5 to 50 uM incubated for 24 hrs by western blot analysis. Type of data set: functional, cell-based. The essentials: as §3
Data set [15] deals with SH-SY5Y. In words: Induction of neurogenesis in human SH-SY5Y cells assessed as upregulation of N-myc mRNA at 1 uM incubated for 24 hrs by RT-PCR analysis. It is filed as functional, cell-based. The essentials:
as §2

Data set [16] deals with Microglia. In words: Immunomodulatory activity in LPS treated Wistar rat primary microglial cells assessed as decrease in MRC1 expression level at 5 to 50 uM incubated for 24 hrs by western blot analysis. It is filed as functional, cell-based. The essentials: as §3
Data set [17] concerns the target T1, Glycogen synthase kinase-3 beta. In words: Inhibition of human recombinant GSK3beta up to 50 uM using GSM as substrate incubated for 30 mins by luminescence based assay.
Target sequence in this assay (P49841 whole entry, looked up): as the sequence (P49841 whole entry, looked up) above
Data set [18] deals with Cerebellar granule neurone. The experiment in a line: Neuroprotective activity against 6-OHDA-induced cell death in Wistar rat primary cerebellar granule neurons at 20 uM preincubated for 6 hrs followed by 6-OHDA addition and measured after 24 hrs in presence of in presence of 5 uM verinostat by MTT assay. It is filed as functional, cell-based. The essentials:
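Primary differentiated cerebellar granule neurons challenged with 6-OHDA with or without test compound; viability assessed; mean ± SE of at least 3 experiments in quadruplicate, one-way ANOVA with Bonferroni post hoc test.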
On the technique in general: Formazan colour is commonly taken as a measure of viable cells.

Data set [19] has as its target T2, Histone deacetylase 1. In words: Inhibition of human recombinant his tagged HDAC1 expressed in baculovirus infected […] insect cells up to 30 uM using tertbutyloxycarbonyl (Boc)-(Ac)-Lys-7-amino-4-methylcoumarin as substrate incubated for 1 hr by fluorescence based assay.
For data set [20], the system named is SH-SY5Y. In words: Synergistic neuroprotective activity against H2O2-induced cell death in human SH-SY5Y cells at 0.1 uM incubated for 24 hrs in presence of verinostat by MTS assay. Type of data set: functional, cell-based. In short, it runs like this: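 SH-SY5Y cells challenged 24 h with H2O2 (25 and 50 μM) in presence of compounds (0.1–10 μM), alone or as a two-compound combination; viability by MTS assay as % of control.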

The target in data set [21] is T4, Protein deacetylase HDAC6 (Homo sapiens) (UniProt Q9UBN7).
T4 sequence (whole entry): T3 sequence (Q9UBN7 whole entry)
In words: Inhibition of human recombinant his tagged HDAC6 expressed in baculovirus infected […] insect cells up to 30 uM using batcp as substrate incubated for 1 hr by fluorescence based assay.

Data set [22] addresses Histone deacetylase (Homo sapiens) (UniProt Q13547+O15379+Q9UBN7+Q92769+Q9UQL6+Q8WUI4+Q9BY41+Q96DB2+P56524+Q9UKV0+Q969S8). In words: Synergistic inhibition of HDAC in human SH-SY5Y cells assessed as increase in acetylation of alpha-tubulin incubated for 30 hrs in presence of verinostat by Western blot analysis. Type of data set: cell-based.

Calls of active or inactive are those of the source. The rule behind the calls is not given here.

T2 sequence (Q13547 whole entry): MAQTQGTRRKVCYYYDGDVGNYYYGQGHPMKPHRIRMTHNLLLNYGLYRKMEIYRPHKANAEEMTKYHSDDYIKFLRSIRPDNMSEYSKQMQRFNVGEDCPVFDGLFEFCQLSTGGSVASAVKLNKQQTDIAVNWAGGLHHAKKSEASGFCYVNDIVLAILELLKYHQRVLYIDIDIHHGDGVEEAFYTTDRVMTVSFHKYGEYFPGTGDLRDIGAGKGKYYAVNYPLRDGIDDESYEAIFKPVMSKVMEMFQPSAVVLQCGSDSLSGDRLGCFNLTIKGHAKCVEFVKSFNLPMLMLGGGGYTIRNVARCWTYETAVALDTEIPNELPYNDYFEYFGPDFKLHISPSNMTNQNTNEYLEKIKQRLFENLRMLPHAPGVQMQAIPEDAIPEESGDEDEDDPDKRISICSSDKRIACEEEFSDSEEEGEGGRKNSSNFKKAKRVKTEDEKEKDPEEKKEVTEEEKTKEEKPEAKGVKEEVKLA

Take `[Cl-].[Li+]`: the inhibition entry in data set [1] was “Active”.

For the molecule `CC1=C(/C=C/C(C)=C/C=C/C(C)=C/C(=O)O)C(C)(C)CCC1`, the result in the data set on SH-SY5Y [2], with SH-SY5Y [3], with SH-SY5Y [4] and in the data set on SH-SY5Y [5] was Active.

On to `O=C(CCCNC(=S)Nc1ccc2c(c1)C(=O)NC2=O)NO`, for which the half-inhibitory concentration (IC50) on Histone deacetylase 1 [6] stood at 2.24 µM; in data set [7], 9.85 µM; in data set [8], 12.6 µM.

As for `O=C(CCNC(=S)Nc1ccc2c(c1)C(=O)NC2=O)NO`, the IC50 at Histone deacetylase 1 [6] is 3.75 µM; in data set [7], 20 µM; in data set [8], 18.1 µM.

`O=C(CCCCCCC(=O)Nc1ccccc1)NO` [VORINOSTAT]: in the data set on SH-SY5Y [9], the Activity entry is “Toxic”. Moreover, the outcome in the data set on SH-SY5Y [10], with SH-SY5Y [13], in the data set with Microglia [14], in the data set with SH-SY5Y [15] and with Microglia [16] was Active. The outcome with Microglia [11] was inactive. Also, the inhibition result in data set [12] is “Active”. Also, in [17], the inhibition result was “inactive”.

For `O=C1NC(=O)c2ccccc21` [PHTHALIMIDE], the result with Microglia [11], in the data set with SH-SY5Y [3] and in the data set on SH-SY5Y [20] was inactive. The outcome (with SH-SY5Y [2]; in the data set with SH-SY5Y [4]; in data set [18]; in the data set on SH-SY5Y [5]; in the data set with Microglia [14]; in the data set on Microglia [16]) was Active. For the same molecule, the inhibition entry in data set [12] was “Active”. The inhibition entry (on Histone deacetylase 1 [19]; in data set [21]; in data set [22]) was “inactive” each time. In addition, the IC50 in data set [7] turned out to be 20.2 µM.

In the case of `O=C(CCCCNC(=S)Nc1ccc2c(c1)C(=O)NC2=O)NO`, the figures for the IC50 (at Histone deacetylase 1 [6]; in data set [7]; in data set [8]) were 5.02 µM, 4.11 µM and 14.7 µM, respectively.
